# From ChEMBL document CHEMBL5712899, “WDR5 supports colon cancer cells by promoting methylation of H3K4 and suppressing DNA damage” (2018)
# Calls of active or inactive are those of the source. The rule behind the calls is not given here.
# Columns and labels:
# SW-620 [1] = assay: Inhibition of colony formation in human SW620 cells assessed as decrease in colony size at 10 uM incubated for 10 to 14 days; assay type: functional, cell-based; details: time 10-14 day
# Method in brief: (§1)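 Colony assay in 24-well plates with compound for 10–14 days, diluted from 10 mM DMSO stock to a final 0.1% DMSO (vehicle control). Colony number and average colony size quantified per line. Unpaired two-sided t-test.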
# T84 [2] = assay: Inhibition of colony formation in human T84 cells assessed as decrease in number of colonies at 10 uM incubated for 10 to 14 days; assay type: functional, cell-based; details: time 10-14 day; method in brief: as §1
# RKO [3] = assay: Induction of apoptosis in human RKO cells assessed as necrotic cells at 10 uM measured after 48 hrs by Annexin V/Propidium iodide staining based flow cytometry (reference value: 0.54%); assay type: functional
# SW480 = assay: Inhibition of colony formation in human SW480 cells assessed as decrease in number of colonies at 10 uM incubated for 10 to 14 days; assay type: functional, cell-based; details: time 10-14 day; method in brief: as §1
# LoVo [4] = assay: Inhibition of colony formation in human LoVo cells assessed as decrease in number of colonies at 10 uM incubated for 10 to 14 days; assay type: functional, cell-based; details: time 10-14 day; method in brief: as §1
# SW-620 [5] = assay: Induction of apoptosis in human SW620 cells assessed as viable cells at 10 uM measured after 48 hrs by Annexin V/Propidium iodide staining based flow cytometry (Rvb =84.8%); assay type: functional; details: read-out: Activity
# LoVo [6] = assay: Inhibition of colony formation in human LoVo cells assessed as decrease in colony size at 10 uM incubated for 10 to 14 days; assay type: functional, cell-based; details: time 10-14 day; method in brief: as §1
# SW-620 [7] = assay: Induction of apoptosis in human SW620 cells assessed as necrotic cells at 10 uM measured after 48 hrs by Annexin V/Propidium iodide staining based flow cytometry (reference value: 0.87%); assay type: functional
# SW-620 [8] = assay: Inhibition of colony formation in human SW620 cells assessed as decrease in number of colonies at 10 uM incubated for 10 to 14 days; assay type: functional, cell-based; details: time 10-14 day; method in brief: as §1
# SW-620 [9] = assay: Induction of apoptosis in human SW620 cells assessed as late apoptotic cells at 10 uM measured after 48 hrs by Annexin V/Propidium iodide staining based flow cytometry (reference value: 10.3%); assay type: functional
# T84 [10] = assay: Cytotoxicity against human T84 cells assessed as reduction in cell viability at 10 uM for 72 hrs by Alamar Blue assay relative to control; assay type: functional
# Method in brief: (§2)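 Cells grown in DMEM with 10% FBS and treated 72 h with compound diluted 1:1000 from 10 mM DMSO stock (final 0.1% DMSO, vehicle control). alamarBlue added at 100 μL per mL medium for 1–3 h at 37 °C, then fluorescence read. Values background-subtracted against cell-free wells and normalized to control set to 1. Shown ± SD; unpaired two-sided t-test.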
# HCT-116 [11] = assay: Cytotoxicity against human HCT-116 cells assessed as decrease in cell viability at 10 uM for 72 hrs by Alamar Blue assay; assay type: functional, cell-based; method in brief: as §2
# T84 [12] = assay: Inhibition of colony formation in human T84 cells assessed as decrease in colony size at 10 uM incubated for 10 to 14 days; assay type: functional, cell-based; details: time 10-14 day; method in brief: as §1
# HCT-116 [13] = assay: Induction of apoptosis in human HCT-116 cells assessed as late apoptotic cells at 10 uM measured after 48 hrs by Annexin V/Propidium iodide staining based flow cytometry (reference value: 17.2%); assay type: functional
# RKO [14] = assay: Induction of apoptosis in human RKO cells assessed as viable cells at 10 uM measured after 48 hrs by Annexin V/Propidium iodide staining based flow cytometry (Rvb =76.1%); assay type: functional; details: read-out: Activity
# RKO [15] = assay: Cell cycle arrest in human RKO cells assessed as increase in G1-phase cell population at 10 uM measured after 48 hrs by propidium iodide staining based flow cytometry; assay type: functional
# Method in brief: (§3)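 Fixed overnight at −20 °C in ice-cold 70% ethanol after collecting adherent and nonadherent cells. Rehydrated in PBS for 15 min at 37 °C, then PI-stained for 8–15 h. Read on an LSR II flow cytometer with cell-cycle modelling for phase percentages. Compound added from 10 mM DMSO stock diluted 1:1000 into pre-warmed medium (0.1% DMSO vehicle control). Unpaired two-sided t-test.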
# SW-620 [16] = assay: Induction of apoptosis in human SW620 cells assessed as early apoptotic cells at 10 uM measured after 48 hrs by Annexin V/Propidium iodide staining based flow cytometry (reference value: 4.03%); assay type: functional
# HCT-116 [17] = assay: Inhibition of colony formation in human HCT-116 cells assessed as decrease in colony size at 10 uM incubated for 10 to 14 days; assay type: functional, cell-based; details: time 10-14 day; method in brief: as §1
# RKO [18] = assay: Cytotoxicity against human RKO cells assessed as decrease in cell viability at 10 uM measured after 72 hrs by Alamar Blue assay; assay type: functional, cell-based; method in brief: as §2
# [19] = Inhibition of RBBP5 interaction with flag-tagged human WDR5 expressed in HEK293T cells assessed as endogenous RBBP5 level at 10 uM measured after 5 hrs by co-immunoprecipitation assay relative to control; set-up: scale not given: the % may be the effect or the level left; details: condition malignant colon neoplasm
# RKO [20] = assay: Inhibition of colony formation in human RKO cells assessed as decrease in colony size at 10 uM incubated for 10 to 14 days; assay type: functional, cell-based; details: time 10-14 day; method in brief: as §1
# SW-620 [21] = assay: Cytotoxicity against human SW620 cells assessed as reduction in cell viability at 10 uM for 72 hrs by Alamar Blue assay relative to control; assay type: functional; method in brief: as §2
# HCT-116 [22] = assay: Induction of apoptosis in human HCT-116 cells assessed as necrotic cells at 10 uM measured after 48 hrs by Annexin V/Propidium iodide staining based flow cytometry (reference value: 0.67%); assay type: functional
# RKO [23] = assay: Induction of apoptosis in human RKO cells assessed as early apoptotic cells at 10 uM measured after 48 hrs by Annexin V/Propidium iodide staining based flow cytometry (reference value: 16.7%); assay type: functional
# SW-620 [24] = assay: Cell cycle arrest in human SW620 cells assessed as increase in G1-phase cell population at 10 uM measured after 48 hrs by propidium iodide staining based flow cytometry; assay type: functional; method in brief: as §3
# HCT-116 [25] = assay: Induction of apoptosis in human HCT-116 cells assessed as viable cells at 10 uM measured after 48 hrs by Annexin V/Propidium iodide staining based flow cytometry (reference value: 62.7%); assay type: functional; details: read-out: Activity
# RKO [26] = assay: Inhibition of colony formation in human RKO cells assessed as decrease in number of colonies at 10 uM incubated for 10 to 14 days; assay type: functional, cell-based; details: time 10-14 day; method in brief: as §1
# RKO [27] = assay: Induction of apoptosis in human RKO cells assessed as late apoptotic cells at 10 uM measured after 48 hrs by Annexin V/Propidium iodide staining based flow cytometry (reference value: 6.58%); assay type: functional
# HCT-116 [28] = assay: Induction of apoptosis in human HCT-116 cells assessed as early apoptotic cells at 10 uM measured after 48 hrs by Annexin V/Propidium iodide staining based flow cytometry (reference value: 19.4%); assay type: functional
smiles,measurement,setting,value
CN1CCN(c2ccc(-c3cccc(CN4CCOCC4)c3)cc2NC(=O)c2c[nH]c(=O)cc2C(F)(F)F)CC1,inhibition,SW-620 [1],Active
same,inhibition,T84 [2],Active
same,Activity,RKO [3],0.18%
same,inhibition,SW480,Active
same,inhibition,LoVo [4],inactive
same,viability at 10 µM,SW-620 [5],81.3%
same,inhibition,LoVo [6],inactive
same,Activity,SW-620 [7],0.43%
same,inhibition,SW-620 [8],Active
same,Activity,SW-620 [9],10.3%
same,Activity,T84 [10],50%
same,Activity,HCT-116 [11],Active
same,inhibition,T84 [12],Active
same,Activity,HCT-116 [13],30.4%
same,viability at 10 µM,RKO [14],68.5%
same,Activity,RKO [15],Active
same,Activity,SW-620 [16],8.01%
same,inhibition,HCT-116 [17],Active
same,Activity,RKO [18],Active
same,Activity,[19],<20%
same,inhibition,RKO [20],inactive
same,Activity,SW-620 [21],50%
same,Activity,HCT-116 [22],1.36%
same,Activity,RKO [23],27%
same,Activity,SW-620 [24],Active
same,viability at 10 µM,HCT-116 [25],46.1%
same,inhibition,RKO [26],Active
same,Activity,RKO [27],4.3%
same,Activity,HCT-116 [28],22.2%
